{"data": "Experimental data from different studies", "cell line": "A549", "observed": "cell growth or viability", "note": "Compare with care: the assays were run in different laboratories."}
{"Compound": "Cc1ccc2c(c1)C(=NNc1nnc(Cc3ccccc3)c3ccccc13)C(=O)N2", "concentration": "30 µM", "inhibition [%]": 85}
{"Compound": "O=C1Nc2ccc(F)cc2/C1=N/NC(=O)c1cc2ccccc2[nH]1", "concentration": "30 µM", "inhibition [%]": 6.9}
{"Compound": "COc1ccc2c(c1)C(=NNc1nc3ccccc3n(C)c1=O)C(=O)N2", "concentration": "30 µM", "inhibition [%]": 85.9}
{"Compound": "Cc1c(-c2cccc(C(F)(F)F)c2)sc2[nH]c(=O)n([C@H](C)c3cccc4ccccc34)c(=O)c12", "concentration": "10 µM", "inhibition [%]": "> 80"}
{"Compound": "COc1cccc(NC(=O)CN2C(=O)/C(=C/c3ccc(F)cc3)SC2=S)c1", "technique": "MTT", "concentration": "10 µM", "inhibition [%]": 22.3}
{"Compound": "COc1ccc(-c2nc(NN=C3C(=O)Nc4ccccc43)c3ccccc3n2)cc1OC", "concentration": "30 µM", "inhibition [%]": 58.6}
{"Compound": "CN1C(=O)/C(=N\\NC(=O)c2cc3ccccc3[nH]2)c2ccccc21", "concentration": "30 µM", "inhibition [%]": 94.9}
{"Compound": "COc1ccc(-c2nc(NN=C3C(=O)Nc4ccc(Cl)cc43)c3ccccc3n2)cc1OC", "concentration": "30 µM", "inhibition [%]": 10.9}
{"Compound": "O=C1Nc2ccc(Br)cc2/C1=N/NC(=O)c1cc2ccccc2[nH]1", "concentration": "30 µM", "inhibition [%]": 77}
{"Compound": "O=C(CN1C(=O)/C(=C/c2ccncc2)SC1=S)Nc1ccccc1", "technique": "MTT", "concentration": "10 µM", "inhibition [%]": 25.9}
{"Compound": "Cn1c(=O)c(NN=C2C(=O)Nc3ccc(Br)cc32)nc2ccccc21", "concentration": "30 µM", "inhibition [%]": 84.9}
{"Compound": "O=C(N/N=C1\\C(=O)N(c2ccccc2)c2ccccc21)c1cc2ccccc2[nH]1", "concentration": "30 µM", "inhibition [%]": 98.5}
{"Compound": "O=C(CN1C(=O)/C(=C/c2cccc(Br)c2)SC1=S)Nc1ccccc1", "technique": "MTT", "concentration": "10 µM", "inhibition [%]": 25.8}
{"Compound": "COc1cc(CNC(=O)CCCC/C=C/C(C)C)ccc1O", "technique": "SRB", "concentration": "10 µM", "inhibition [%]": 0}
{"Compound": "COc1ccc(/C=C2\\SC(=S)N(CC(=O)Nc3ccccc3)C2=O)cc1", "technique": "MTT", "concentration": "10 µM", "inhibition [%]": 23}
{"Compound": "CCN(CC)CCNC(=O)c1c(C)[nH]c(/C=C2\\C(=O)Nc3ccc(F)cc32)c1C", "concentration": "30 µM", "inhibition [%]": 85.7}
{"Compound": "O=C(CN1C(=O)/C(=C/c2cccc([N+](=O)[O-])c2)SC1=S)Nc1ccccc1", "technique": "MTT", "concentration": "10 µM", "inhibition [%]": 22.2}
{"Compound": "Cc1ccc2c(c1)C(=NNc1nc3ccccc3n(C)c1=O)C(=O)N2", "concentration": "30 µM", "inhibition [%]": 68.8}
{"Compound": "O=C(CN1C(=O)/C(=C/c2ccc(O)cc2)SC1=S)Nc1ccccc1", "technique": "MTT", "concentration": "10 µM", "inhibition [%]": 29.6}
{"Compound": "COc1ccc2c(c1)/C(=N/NC(=O)c1cc3ccccc3[nH]1)C(=O)N2", "concentration": "30 µM", "inhibition [%]": 85.3}
